Two compounds from ChEMBL document CHEMBL1149069, “SB-202742, a novel beta-lactamase inhibitor isolated from Spondias mombin” (J Nat Prod, 1994) can be followed below.

Structures are written as SMILES. Values after ≈ are worked out from the molar mass of the structure shown. Active and inactive are the calls of the source. The calls are words filed in the database; no cut-off is given here.

Experiment [1] is described as follows: Inhibition of Escherichia coli K-12 beta-lactamase OXA1 assessed as inhibition of nitrocefin hydrolysis pre-incubated for 5 mins by microtiter plate assay.
The subject of experiment [2] is Staphylococcus aureus. As to the kind of experiment: Antimicrobial activity against Staphylococcus aureus Smith by microtiter method. Type of experiment: functional. An outline of the steps: (§1)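 Broth microdilution MIC in Oxoid nutrient broth No. 2. Inoculum was a 1/500 dilution of an overnight broth culture, and plates were incubated overnight at 37°.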
Another experiment deals with Proteus mirabilis. Briefly: Antimicrobial activity against Proteus mirabilis C977 by microtiter method. Format: functional. In a few lines:
as §1

A further experiment relates to Serratia marcescens. Briefly: Antimicrobial activity against Serratia marcescens US32 by microtiter method. Type of experiment: functional. An outline of the steps:
as §1

Experiment [3] can be described thus: Inhibition of Escherichia coli K-12 beta-lactamase PSE-4 assessed as inhibition of nitrocefin hydrolysis preincubated for 5 mins by microtiter plate assay.
The next experiment deals with Bacillus subtilis. Briefly: Antimicrobial activity against Bacillus subtilis ATCC 6633 by microtiter method. Format: functional. An outline of the steps:
as §1

In experiment [4] the test system is Staphylococcus aureus. As to the kind of experiment: Antimicrobial activity against Staphylococcus aureus Oxford by microtiter method. Type of experiment: functional. In a few lines:
as §1

The subject of a further experiment is Streptococcus pneumoniae. As to the kind of experiment: Antimicrobial activity against Streptococcus pneumoniae PU7 after overnight incubation by Todd Hewitt broth dilution method. Type of experiment: functional. An outline of the steps: (§2)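 Broth microdilution MIC in Todd Hewitt broth. Inoculum was a 1/500 dilution of an overnight broth culture, and plates were incubated overnight at 37°.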
(Dilution methods test growth across graded concentrations, often in twofold steps.)

The next experiment deals with Pseudomonas aeruginosa. Briefly: Antimicrobial activity against Pseudomonas aeruginosa 1771P by microtiter method. Type of experiment: functional. An outline of the steps:
as §1

In the next experiment the test system is Escherichia coli. As to the kind of experiment: Antimicrobial activity against Escherichia coli NCTC-10418 by microtiter method. Format: functional. In a few lines: as §1
The test system of another experiment is Enterococcus faecalis. As to the kind of experiment: Antimicrobial activity against Streptococcus faecalis 1 by microtiter method. Format: functional. In a few lines:
as §1

The subject of experiment [5] is Staphylococcus saprophyticus. As to the kind of experiment: Antimicrobial activity against Staphylococcus saprophyticus Fl2 by microtiter method. Type of experiment: functional. In a few lines:
as §1

For experiment [6], the target named is T1, Beta-lactamase (Proteus mirabilis, UniProt P30897).
T1 sequence (P30897 whole entry): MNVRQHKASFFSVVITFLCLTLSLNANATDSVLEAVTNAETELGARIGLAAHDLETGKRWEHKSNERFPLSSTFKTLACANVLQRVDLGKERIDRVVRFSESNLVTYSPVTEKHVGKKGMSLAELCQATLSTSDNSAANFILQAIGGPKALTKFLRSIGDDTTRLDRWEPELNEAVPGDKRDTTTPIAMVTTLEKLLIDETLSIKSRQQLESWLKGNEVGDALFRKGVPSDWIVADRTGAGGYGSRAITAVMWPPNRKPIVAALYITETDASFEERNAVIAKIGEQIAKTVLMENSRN
As to the kind of experiment: Inhibition of Proteus mirabilis C889 beta-lactamase assessed as inhibition of nitrocefin hydrolysis preincubated for 5 mins by microtiter plate assay.

Experiment [7] concerns the target Beta-lactamase (Pseudomonas aeruginosa (strain ATCC 15692 / PAO1 / 1C / PRS 101 / LMG12228), UniProt P24735). Briefly: Inhibition of Pseudomonas aeruginosa A beta-lactamase assessed as inhibition of nitrocefin hydrolysis preincubated for 5 mins by microtiter plate assay.
Another experiment deals with Enterobacter cloacae. Briefly: Antimicrobial activity against Enterobacter cloacae N1 by microtiter method. Format: functional. In a few lines:
as §1

In the next experiment the test system is Klebsiella pneumoniae. As to the kind of experiment: Antimicrobial activity against Klebsiella pneumoniae A by microtiter method. Format: functional. An outline of the steps:
as §1

Experiment [8] has as its system Staphylococcus epidermidis. As to the kind of experiment: Antimicrobial activity against Staphylococcus epidermidis NCTC 11047 by microtiter method. Format: functional. An outline of the steps: as §1
The target in experiment [9] is Beta-lactamase (Staphylococcus aureus) (UniProt P00807). Briefly: Inhibition of Staphylococcus aureus Russell beta-lactamase assessed as inhibition of nitrocefin hydrolysis up to 567 ug/ml pre-incubated for 5 mins by microtiter plate assay. In a few lines: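 Inhibitor was pre-incubated with the enzyme for 5 min at 37°, then hydrolysis of 200 µM nitrocefin was read on a microtiter plate reader. Inhibitor was tested at concentrations up to 567 µg/ml.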
Chain of Beta-lactamase (Staphylococcus aureus) (P00807 whole entry): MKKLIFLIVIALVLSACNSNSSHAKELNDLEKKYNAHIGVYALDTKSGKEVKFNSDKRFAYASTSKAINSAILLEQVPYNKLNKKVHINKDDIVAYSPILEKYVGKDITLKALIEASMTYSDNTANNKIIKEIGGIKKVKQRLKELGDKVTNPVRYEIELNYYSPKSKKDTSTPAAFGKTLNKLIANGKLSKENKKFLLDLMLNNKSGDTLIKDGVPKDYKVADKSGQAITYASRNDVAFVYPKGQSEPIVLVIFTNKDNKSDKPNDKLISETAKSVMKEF

Experiment [10] concerns Staphylococcus aureus. Briefly: Antimicrobial activity against Staphylococcus aureus Russell by microtiter method. Format: functional. An outline of the steps:
as §1

In the next experiment the target is Beta-lactamase TEM (Escherichia coli, UniProt P62593). Briefly: Inhibition of Escherichia coli JT4 beta-lactamase TEM1 assessed as inhibition of nitrocefin hydrolysis preincubated for 5 mins by microtiter plate assay. In a few lines:
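Inhibitor was pre-incubated with enzyme for 5 min at 37° before each determination. Enzyme classification follows Bush.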

The next experiment concerns Streptococcus pyogenes. As to the kind of experiment: Antimicrobial activity against Streptococcus pyogenes CN 10 after overnight incubation by Todd Hewitt broth dilution method. Format: functional. In a few lines: as §2
Experiment [11] deals with Beta-lactamase (Enterobacter cloacae, UniProt P05364). Briefly: Inhibition of Enterobacter cloacae P99 beta-lactamase assessed as inhibition of nitrocefin hydrolysis pre-incubated for 5 mins by microtiter plate assay.
Chain of Beta-lactamase (Enterobacter cloacae, UniProt P05364) (P05364 whole entry): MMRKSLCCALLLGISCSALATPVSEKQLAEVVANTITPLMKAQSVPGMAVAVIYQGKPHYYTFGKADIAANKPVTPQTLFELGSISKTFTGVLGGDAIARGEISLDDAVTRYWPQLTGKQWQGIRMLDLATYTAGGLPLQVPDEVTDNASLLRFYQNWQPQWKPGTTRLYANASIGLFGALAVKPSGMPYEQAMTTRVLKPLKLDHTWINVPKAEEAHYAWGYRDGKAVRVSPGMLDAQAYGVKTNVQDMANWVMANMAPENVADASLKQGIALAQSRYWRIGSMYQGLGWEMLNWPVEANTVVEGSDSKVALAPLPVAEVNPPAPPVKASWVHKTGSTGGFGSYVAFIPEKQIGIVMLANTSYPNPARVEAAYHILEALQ

Chain of Beta-lactamase (Pseudomonas aeruginosa (strain ATCC 15692 / PAO1 / 1C / PRS 101 / LMG12228), UniProt P24735) (P24735 whole entry): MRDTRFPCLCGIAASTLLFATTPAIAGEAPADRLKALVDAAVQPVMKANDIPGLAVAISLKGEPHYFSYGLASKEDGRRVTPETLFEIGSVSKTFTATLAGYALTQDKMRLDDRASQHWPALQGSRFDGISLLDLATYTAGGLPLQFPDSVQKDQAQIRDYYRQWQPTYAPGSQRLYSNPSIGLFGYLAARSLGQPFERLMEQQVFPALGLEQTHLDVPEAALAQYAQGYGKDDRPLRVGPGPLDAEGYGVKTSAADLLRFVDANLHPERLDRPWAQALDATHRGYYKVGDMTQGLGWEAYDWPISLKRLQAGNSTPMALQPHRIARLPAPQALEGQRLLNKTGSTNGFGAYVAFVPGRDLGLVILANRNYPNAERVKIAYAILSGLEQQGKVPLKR
Chain of Beta-lactamase TEM (P62593 whole entry): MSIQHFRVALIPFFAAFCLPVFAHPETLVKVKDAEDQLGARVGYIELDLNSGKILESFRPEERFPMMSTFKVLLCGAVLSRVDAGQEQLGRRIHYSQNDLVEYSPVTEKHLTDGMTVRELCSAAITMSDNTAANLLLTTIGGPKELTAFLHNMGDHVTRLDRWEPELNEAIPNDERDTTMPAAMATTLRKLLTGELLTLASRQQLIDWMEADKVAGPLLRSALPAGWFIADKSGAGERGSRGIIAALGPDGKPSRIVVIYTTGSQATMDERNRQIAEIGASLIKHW

A word on the IC50: it is the concentration that gives 50% inhibition. As usually defined, the MIC is the lowest concentration found to suppress growth. Low readings indicate greater potency, high ones weaker potency. Consider `CC/C=C\C/C=C\C/C=C\CCCCCCCc1cccc(O)c1C(=O)O`, for which the IC50 in experiment [1] was 79.7 µg/mL (≈ 215 µM); in experiment [3] it was 10.1 µg/mL (≈ 27.3 µM); at Beta-lactamase [6] it was 300 µM; at Beta-lactamase [7], 109 µM; on Beta-lactamase TEM it was 13.5 µM; at Beta-lactamase [11], 44.5 µM. Further, the MIC against Staphylococcus aureus [2] was 2 µg/mL (≈ 5.4 µM); in the experiment with Proteus mirabilis, above 256 µg/mL; in the experiment on Serratia marcescens, above 256 µg/mL; against Bacillus subtilis, 4 µg/mL (≈ 10.8 µM); against Staphylococcus aureus [4], 8 µg/mL (≈ 21.6 µM); against Streptococcus pneumoniae it was 2 µg/mL (≈ 5.4 µM). Also, the MIC was above 256 µg/mL with Pseudomonas aeruginosa; above 256 µg/mL against Escherichia coli; 0.25 µg/mL (≈ 0.675 µM) with Enterococcus faecalis; 2 µg/mL (≈ 5.4 µM) in experiment [5]; above 256 µg/mL in the experiment on Enterobacter cloacae; above 256 µg/mL in the experiment with Klebsiella pneumoniae. Further, the MIC in [8] stood at 2 µg/mL (≈ 5.4 µM); against Staphylococcus aureus [10] it was 32 µg/mL (≈ 86.4 µM); in the experiment with Streptococcus pyogenes, 2 µg/mL (≈ 5.4 µM). In addition, in [9], the outcome was inactive.
On to `O=C(O)[C@H]1/C(=C/CO)O[C@@H]2CC(=O)N21` [CLAVULANIC ACID], for which the IC50 in [1] turned out to be 0.35 µg/mL (≈ 1.76 µM).
